According to ChEMBL document CHEMBL2346629, “Discovery and characterization of novel allosteric FAK inhibitors” (Eur J Med Chem, 2013):

Assays:
[1] = biological target: Proto-oncogene tyrosine-protein kinase ROS (Homo sapiens) (UniProt P08922); assay: Inhibition of ROS (unknown origin) using [gamma-33P]ATP assessed as residual activity at 3 uM
[2] = biological target: Fibroblast growth factor receptor 2 (Homo sapiens) (UniProt P21802); assay: Inhibition of FGFR2 (unknown origin) using [gamma-33P]ATP assessed as residual activity at 3 uM
Outline: (§1)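 Reaction Biology HotSpot radiometric profiling panel of 288 kinases (261 wild-type, 27 mutant). Kinase activity was read out by incorporation of [γ-33P]ATP.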

[3] = biological target: Serine/threonine-protein kinase MARK2 (Homo sapiens) (UniProt Q7KZI7); assay: Inhibition of MARK2 (unknown origin) using [gamma-33P]ATP assessed as residual activity at 3 uM
Serine/threonine-protein kinase MARK2 (Homo sapiens), sequence (Q7KZI7 whole entry): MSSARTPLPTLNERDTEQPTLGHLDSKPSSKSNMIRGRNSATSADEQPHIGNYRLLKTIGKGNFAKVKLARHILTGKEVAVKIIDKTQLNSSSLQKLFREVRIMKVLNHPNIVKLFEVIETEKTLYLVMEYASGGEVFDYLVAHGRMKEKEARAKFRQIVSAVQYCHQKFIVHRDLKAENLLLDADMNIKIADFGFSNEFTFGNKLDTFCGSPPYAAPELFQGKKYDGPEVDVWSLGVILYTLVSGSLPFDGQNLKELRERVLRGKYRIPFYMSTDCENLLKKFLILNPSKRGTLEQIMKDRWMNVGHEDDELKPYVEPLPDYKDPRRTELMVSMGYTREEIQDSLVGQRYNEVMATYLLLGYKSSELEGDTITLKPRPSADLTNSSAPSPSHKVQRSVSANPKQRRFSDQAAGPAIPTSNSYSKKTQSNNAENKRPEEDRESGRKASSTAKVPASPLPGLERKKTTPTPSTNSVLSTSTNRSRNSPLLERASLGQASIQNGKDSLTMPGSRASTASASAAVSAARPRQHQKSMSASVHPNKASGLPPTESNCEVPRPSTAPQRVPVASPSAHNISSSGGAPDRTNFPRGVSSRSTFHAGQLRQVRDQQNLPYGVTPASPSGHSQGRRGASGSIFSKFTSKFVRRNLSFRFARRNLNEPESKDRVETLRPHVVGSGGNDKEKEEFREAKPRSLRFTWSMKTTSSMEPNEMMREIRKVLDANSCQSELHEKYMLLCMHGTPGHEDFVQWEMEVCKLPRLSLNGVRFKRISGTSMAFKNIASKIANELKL
Outline: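 Contract radiometric panel screen of 288 kinases (261 wild-type, 27 mutant). Inhibition was read by [gamma-33P]ATP radioactivity incorporation.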

[4] = biological target: 3-phosphoinositide-dependent protein kinase 1 (Homo sapiens) (UniProt O15530); assay: Inhibition of PDK1 (unknown origin) using [gamma-33P]ATP assessed as residual activity at 3 uM
[5] = biological target: Tyrosine-protein kinase Tec (Homo sapiens) (UniProt P42680); assay: Inhibition of TEC (unknown origin) using [gamma-33P]ATP assessed as residual activity at 3 uM
[6] = biological target: Epidermal growth factor receptor (Homo sapiens) (UniProt P00533); assay: Inhibition of EGFR (unknown origin) using [gamma-33P]ATP assessed as residual activity at 3 uM; outline: as §1
[7] = biological target: cGMP-dependent protein kinase 1 (Homo sapiens) (UniProt Q13976); assay: Inhibition of PKG1a (unknown origin) using [gamma-33P]ATP assessed as residual activity at 3 uM
[8] = system: Epidermal growth factor receptor (Homo sapiens), P00533 [T790M]; assay: Inhibition of EGFR T790M mutant (unknown origin) using [gamma-33P]ATP assessed as residual activity at 3 uM; format: protein assay; outline: as §1
[9] = biological target: Cyclin-dependent kinase 1/cyclin B1 (Homo sapiens) (UniProt P06493+P14635); assay: Inhibition of CDK1/cyclinB (unknown origin) using [gamma-33P]ATP assessed as residual activity at 3 uM; format: protein-complex assay
Outline: (§2)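 Radiometric profiling across 288 kinases (261 wild-type, 27 mutant), run as an outsourced service. Inhibition read out as [gamma-33P]ATP incorporation into substrate.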

[10] = biological target: Serine/threonine-protein kinase mTOR (Homo sapiens) (UniProt P42345); assay: Inhibition of mTOR (unknown origin) using [gamma-33P]ATP assessed as residual activity at 3 uM
[11] = biological target: Rho-associated protein kinase 2 (Homo sapiens) (UniProt O75116); assay: Inhibition of ROCK2 (unknown origin) using [gamma-33P]ATP assessed as residual activity at 3 uM
[12] = biological target: Cyclin-dependent kinase 5/CDK5 activator 1 (Homo sapiens) (UniProt Q00535+Q15078); assay: Inhibition of CDK5/p35 (unknown origin) using [gamma-33P]ATP assessed as residual activity at 3 uM; format: protein-complex assay; outline: as §2
[13] = biological target: Tyrosine-protein kinase ITK/TSK (Homo sapiens) (UniProt Q08881); assay: Inhibition of ITK (unknown origin) using [gamma-33P]ATP assessed as residual activity at 3 uM
Outline: (§3)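 Radiometric kinase profiling service covering 288 kinases (261 wild-type, 27 mutant). Inhibition was read as incorporation from [γ-³³P]ATP.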

[14] = biological target: Serine/threonine-protein kinase pim-1 (Homo sapiens) (UniProt P11309); assay: Inhibition of PIM1 (unknown origin) using [gamma-33P]ATP assessed as residual activity at 3 uM
Serine/threonine-protein kinase pim-1 (Homo sapiens), sequence (P11309 whole entry, looked up): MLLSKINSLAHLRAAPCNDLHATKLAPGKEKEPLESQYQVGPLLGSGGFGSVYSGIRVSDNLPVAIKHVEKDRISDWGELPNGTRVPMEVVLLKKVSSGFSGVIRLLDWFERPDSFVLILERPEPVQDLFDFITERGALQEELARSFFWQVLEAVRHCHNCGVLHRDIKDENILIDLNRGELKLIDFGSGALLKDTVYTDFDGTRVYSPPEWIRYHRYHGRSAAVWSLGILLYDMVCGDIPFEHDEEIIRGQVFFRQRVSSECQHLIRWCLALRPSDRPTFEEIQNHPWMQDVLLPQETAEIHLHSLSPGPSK

[15] = biological target: Ephrin type-B receptor 1 (Homo sapiens) (UniProt P54762); assay: Inhibition of EPHB1 (unknown origin) using [gamma-33P]ATP assessed as residual activity at 3 uM; outline: as §1
[16] = biological target: Protein kinase C beta type (Homo sapiens) (UniProt P05771); assay: Inhibition of PKCb2 (unknown origin) using [gamma-33P]ATP assessed as residual activity at 3 uM
Protein kinase C beta type (Homo sapiens), sequence (P05771 2-671 limits assumed): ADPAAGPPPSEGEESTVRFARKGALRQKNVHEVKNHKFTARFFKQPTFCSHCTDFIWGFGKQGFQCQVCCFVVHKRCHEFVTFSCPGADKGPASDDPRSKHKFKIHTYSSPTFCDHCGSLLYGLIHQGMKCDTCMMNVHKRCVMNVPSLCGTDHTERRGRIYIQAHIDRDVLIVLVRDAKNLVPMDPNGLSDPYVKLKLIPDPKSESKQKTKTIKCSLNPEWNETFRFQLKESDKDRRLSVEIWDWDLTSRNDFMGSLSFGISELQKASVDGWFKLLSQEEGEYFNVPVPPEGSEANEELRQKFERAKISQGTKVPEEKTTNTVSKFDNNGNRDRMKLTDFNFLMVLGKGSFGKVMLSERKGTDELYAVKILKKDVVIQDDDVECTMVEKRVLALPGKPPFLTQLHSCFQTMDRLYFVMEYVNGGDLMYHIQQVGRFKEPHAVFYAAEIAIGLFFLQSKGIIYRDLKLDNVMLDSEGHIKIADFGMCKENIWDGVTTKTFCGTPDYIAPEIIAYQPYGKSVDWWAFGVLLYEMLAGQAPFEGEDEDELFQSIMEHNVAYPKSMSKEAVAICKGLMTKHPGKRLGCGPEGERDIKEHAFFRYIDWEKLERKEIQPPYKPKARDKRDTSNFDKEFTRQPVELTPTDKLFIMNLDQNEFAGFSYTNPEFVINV

[17] = biological target: Serine/threonine-protein kinase Chk1 (Homo sapiens) (UniProt O14757); assay: Inhibition of CHK1 (unknown origin) using [gamma-33P]ATP assessed as residual activity at 3 uM; outline: as §2
[18] = biological target: Protein-tyrosine kinase 6 (Homo sapiens) (UniProt Q13882); assay: Inhibition of BRK (unknown origin) using [gamma-33P]ATP assessed as residual activity at 3 uM; outline: as §2
[19] = system: Epidermal growth factor receptor (Homo sapiens), P00533 [L861R,T790M]; assay: Inhibition of EGFR […] double mutant (unknown origin) using [gamma-33P]ATP assessed as residual activity at 3 uM; format: protein assay; outline: as §1
[20] = biological target: Dual specificity protein kinase CLK3 (Homo sapiens) (UniProt P49761); assay: Inhibition of CLK3 (unknown origin) using [gamma-33P]ATP assessed as residual activity at 3 uM; outline: as §1
[21] = biological target: Serine/threonine-protein kinase VRK1 (Homo sapiens) (UniProt Q99986); assay: Inhibition of VRK1 (unknown origin) using [gamma-33P]ATP assessed as residual activity at 3 uM
Serine/threonine-protein kinase VRK1 (Homo sapiens), sequence (Q99986 whole entry): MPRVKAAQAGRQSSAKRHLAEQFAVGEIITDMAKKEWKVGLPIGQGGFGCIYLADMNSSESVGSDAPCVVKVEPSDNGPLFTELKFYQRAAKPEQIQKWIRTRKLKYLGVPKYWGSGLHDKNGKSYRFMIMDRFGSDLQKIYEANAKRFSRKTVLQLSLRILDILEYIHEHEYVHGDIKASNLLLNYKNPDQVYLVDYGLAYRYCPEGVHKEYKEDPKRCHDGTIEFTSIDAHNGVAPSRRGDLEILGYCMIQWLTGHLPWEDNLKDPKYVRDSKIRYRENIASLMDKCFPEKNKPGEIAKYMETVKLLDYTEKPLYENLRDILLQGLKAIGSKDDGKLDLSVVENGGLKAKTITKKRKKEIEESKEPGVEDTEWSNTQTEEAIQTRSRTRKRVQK

[22] = biological target: Serine/threonine-protein kinase PLK2 (Homo sapiens) (UniProt Q9NYY3); assay: Inhibition of PLK2 (unknown origin) using [gamma-33P]ATP assessed as residual activity at 3 uM
Serine/threonine-protein kinase PLK2 (Homo sapiens), sequence (Q9NYY3 whole entry, looked up): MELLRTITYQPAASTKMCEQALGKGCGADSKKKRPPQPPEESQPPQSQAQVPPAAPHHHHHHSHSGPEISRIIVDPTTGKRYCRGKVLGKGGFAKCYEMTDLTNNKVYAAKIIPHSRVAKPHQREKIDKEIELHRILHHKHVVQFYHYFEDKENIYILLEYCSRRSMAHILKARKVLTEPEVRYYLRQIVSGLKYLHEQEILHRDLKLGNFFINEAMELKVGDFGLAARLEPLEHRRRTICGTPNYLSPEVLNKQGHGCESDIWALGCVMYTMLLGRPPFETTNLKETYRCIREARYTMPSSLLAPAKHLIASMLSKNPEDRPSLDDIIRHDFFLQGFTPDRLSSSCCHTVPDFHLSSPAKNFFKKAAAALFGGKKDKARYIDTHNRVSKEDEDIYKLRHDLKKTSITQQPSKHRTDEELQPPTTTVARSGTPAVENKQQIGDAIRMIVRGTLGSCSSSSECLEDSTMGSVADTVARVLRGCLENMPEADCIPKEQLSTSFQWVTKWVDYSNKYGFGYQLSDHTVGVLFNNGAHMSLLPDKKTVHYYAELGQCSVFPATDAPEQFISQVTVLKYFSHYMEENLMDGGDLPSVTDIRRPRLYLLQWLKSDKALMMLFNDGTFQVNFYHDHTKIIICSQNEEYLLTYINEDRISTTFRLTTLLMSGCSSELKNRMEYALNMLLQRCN

[23] = biological target: Serine/threonine-protein kinase TBK1 (Homo sapiens) (UniProt Q9UHD2); assay: Inhibition of TBK1 (unknown origin) using [gamma-33P]ATP assessed as residual activity at 3 uM
Serine/threonine-protein kinase TBK1 (Homo sapiens), sequence (Q9UHD2 whole entry): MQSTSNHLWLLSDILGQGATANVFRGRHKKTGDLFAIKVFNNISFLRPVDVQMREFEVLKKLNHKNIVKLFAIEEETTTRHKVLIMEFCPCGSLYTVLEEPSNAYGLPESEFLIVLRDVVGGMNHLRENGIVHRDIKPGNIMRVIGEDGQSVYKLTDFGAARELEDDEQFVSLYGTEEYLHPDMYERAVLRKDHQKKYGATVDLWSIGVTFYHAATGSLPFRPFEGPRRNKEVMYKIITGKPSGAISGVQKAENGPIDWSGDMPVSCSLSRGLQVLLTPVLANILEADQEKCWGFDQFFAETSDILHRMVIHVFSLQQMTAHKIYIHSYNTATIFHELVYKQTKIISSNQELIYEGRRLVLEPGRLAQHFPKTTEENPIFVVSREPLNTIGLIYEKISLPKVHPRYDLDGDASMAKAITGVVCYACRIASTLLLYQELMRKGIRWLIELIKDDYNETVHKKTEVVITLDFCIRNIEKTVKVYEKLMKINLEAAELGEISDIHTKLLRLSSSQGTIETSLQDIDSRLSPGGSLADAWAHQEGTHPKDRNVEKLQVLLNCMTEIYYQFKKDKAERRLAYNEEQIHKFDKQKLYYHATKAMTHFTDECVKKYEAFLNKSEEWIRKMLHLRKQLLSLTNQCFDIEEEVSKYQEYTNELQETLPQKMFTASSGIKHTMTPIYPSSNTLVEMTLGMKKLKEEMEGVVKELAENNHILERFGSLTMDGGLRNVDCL

[24] = biological target: Muscle, skeletal receptor tyrosine-protein kinase (Homo sapiens) (UniProt O15146); assay: Inhibition of MUSK (unknown origin) using [gamma-33P]ATP assessed as residual activity at 3 uM
[25] = biological target: Tyrosine-protein kinase ABL2 (Homo sapiens) (UniProt P42684); assay: Inhibition of ABL2 (unknown origin) using [gamma-33P]ATP assessed as residual activity at 3 uM; outline: as §2
[26] = biological target: G protein-coupled receptor kinase 5 (Homo sapiens) (UniProt P34947); assay: Inhibition of GRK5 (unknown origin) using [gamma-33P]ATP assessed as residual activity at 3 uM; outline: as §3
G protein-coupled receptor kinase 5 (Homo sapiens), sequence (P34947 whole entry, looked up): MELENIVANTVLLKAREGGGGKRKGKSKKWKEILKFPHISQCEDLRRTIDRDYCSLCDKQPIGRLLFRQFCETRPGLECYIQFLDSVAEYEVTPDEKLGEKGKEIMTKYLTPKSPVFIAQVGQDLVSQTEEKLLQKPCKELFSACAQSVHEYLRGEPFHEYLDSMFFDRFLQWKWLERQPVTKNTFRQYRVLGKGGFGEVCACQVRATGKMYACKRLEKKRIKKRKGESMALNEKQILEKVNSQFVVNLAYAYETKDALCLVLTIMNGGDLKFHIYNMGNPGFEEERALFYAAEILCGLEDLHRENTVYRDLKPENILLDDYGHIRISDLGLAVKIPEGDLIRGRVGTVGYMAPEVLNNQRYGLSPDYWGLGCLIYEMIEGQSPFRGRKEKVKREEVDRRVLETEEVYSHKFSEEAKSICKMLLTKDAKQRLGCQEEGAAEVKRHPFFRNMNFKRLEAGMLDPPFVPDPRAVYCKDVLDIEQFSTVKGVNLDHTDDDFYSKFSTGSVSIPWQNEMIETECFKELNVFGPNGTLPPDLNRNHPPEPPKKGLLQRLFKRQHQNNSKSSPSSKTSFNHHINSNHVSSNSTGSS

[27] = biological target: Wee1-like protein kinase (Homo sapiens) (UniProt P30291); assay: Inhibition of WEE1 (unknown origin) using [gamma-33P]ATP assessed as residual activity at 3 uM
Wee1-like protein kinase (Homo sapiens), sequence (P30291 whole entry, looked up): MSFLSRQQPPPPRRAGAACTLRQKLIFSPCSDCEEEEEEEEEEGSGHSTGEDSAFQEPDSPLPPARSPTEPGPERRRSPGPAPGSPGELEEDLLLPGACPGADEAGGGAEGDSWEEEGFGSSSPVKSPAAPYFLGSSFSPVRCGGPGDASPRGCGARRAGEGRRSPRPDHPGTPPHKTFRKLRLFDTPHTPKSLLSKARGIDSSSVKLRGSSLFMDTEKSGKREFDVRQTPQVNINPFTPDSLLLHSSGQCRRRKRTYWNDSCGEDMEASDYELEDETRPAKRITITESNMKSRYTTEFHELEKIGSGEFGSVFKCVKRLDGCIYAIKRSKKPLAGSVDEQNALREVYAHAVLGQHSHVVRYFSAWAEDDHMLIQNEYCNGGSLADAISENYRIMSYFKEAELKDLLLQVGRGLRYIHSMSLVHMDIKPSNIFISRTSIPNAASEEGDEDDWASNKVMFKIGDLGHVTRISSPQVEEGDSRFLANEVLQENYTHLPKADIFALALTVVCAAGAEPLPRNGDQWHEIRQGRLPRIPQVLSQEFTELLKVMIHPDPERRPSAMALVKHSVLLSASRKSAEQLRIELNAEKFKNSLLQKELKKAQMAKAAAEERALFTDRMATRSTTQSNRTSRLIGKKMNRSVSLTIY

[28] = biological target: Tyrosine-protein kinase Fyn (Homo sapiens, UniProt P06241); assay: Inhibition of FYN (unknown origin) using [gamma-33P]ATP assessed as residual activity at 3 uM
[29] = biological target: Protein kinase C delta type (Homo sapiens) (UniProt Q05655); assay: Inhibition of PKCd (unknown origin) using [gamma-33P]ATP assessed as residual activity at 3 uM
[30] = biological target: Aurora kinase C (Homo sapiens) (UniProt Q9UQB9); assay: Inhibition of Aurora C (unknown origin) using [gamma-33P]ATP assessed as residual activity at 3 uM; outline: as §2
[31] = biological target: Fibroblast growth factor receptor 1 (Homo sapiens) (UniProt P11362); assay: Inhibition of FGFR1 (unknown origin) using [gamma-33P]ATP assessed as residual activity at 3 uM; outline: as §1

- Activity [1]: 95%
- Activity [2]: 87%
- Activity [3]: 91%
- Activity [4]: 95%
- Activity [5]: 102%
- Activity [6]: 97%
- Activity [7]: 95%
- Activity [8]: 109%
- Activity [9]: 83%
- Activity [10]: 100%
- Activity [11]: 94%
- Activity [12]: 90%
- Activity [13]: 88%
- Activity [14]: 96%
- Activity [15]: 80%
- Activity [16]: 86%
- Activity [17]: 81%
- Activity [18]: 73%
- Activity [19]: 102%
- Activity [20]: 95%
- Activity [21]: 81%
- Activity [22]: 95%
- Activity [23]: 71%
- Activity [24]: 68%
- Activity [25]: 90%
- Activity [26]: 103%
- Activity [27]: 91%
- Activity [28]: 39%
- Activity [29]: 91%
- Activity [30]: 87%
- Activity [31]: 95%
SMILES: CCc1ccc(-c2ccc3c(c2)-c2[nH]ncc2S(=O)(=O)N3C)cc1
